Source: PubChem BioAssay
LYPLA1 inh: blocks human lysophospholipase 1, a PME1 counter-screen. 320,000 tested, 0.16% active. O75608. AID 2174. recombinant LYPLA1, FP-Rh probe fluorescence polarization. inhibition, % at 5.9 µM;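 active = inhibition above the mean of all tested compounds plus 3 SD, set per campaign, cut at about 14% in these data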;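 note: inhibitors block serine hydrolase probe labeling of LYPLA1 so polarization falls; 0% = enzyme with DMSO and 100% = wells lacking LYPLA1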
PME-1 primary: PME-1 (human) inhibition | inhibition, % at 5.9 µM | recombinant PME-1, FP-Rh probe fluorescence polarization | Q9Y570 | 320,000 tested, 0.53% active;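 active = inhibition above the campaign mean of all compounds plus 3 SD, cut at about 26% in these data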;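 note: competitive labeling of PME-1 active site by serine hydrolase directed probe; 0% = PME-1 with DMSO and 100% = wells lacking PME-1 enzyme; inhibitors block probe labeling so polarization falls and inhibition rises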
Target sequence (Q9Y570 whole entry, looked up): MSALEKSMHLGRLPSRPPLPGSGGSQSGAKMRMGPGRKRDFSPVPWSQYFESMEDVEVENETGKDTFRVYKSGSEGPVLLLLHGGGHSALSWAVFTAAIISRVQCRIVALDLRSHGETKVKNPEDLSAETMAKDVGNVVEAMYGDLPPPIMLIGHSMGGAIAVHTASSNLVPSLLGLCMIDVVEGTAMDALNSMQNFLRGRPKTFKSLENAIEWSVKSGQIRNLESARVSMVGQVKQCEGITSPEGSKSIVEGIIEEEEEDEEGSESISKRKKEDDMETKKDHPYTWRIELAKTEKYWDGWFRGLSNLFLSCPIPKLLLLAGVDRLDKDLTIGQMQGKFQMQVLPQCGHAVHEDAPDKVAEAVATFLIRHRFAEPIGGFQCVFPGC
Fam108B counter: Fam108B inhibition, counter-screen for RBBP9 inhibitors; 300,000 tested, 0.33% active; AID 1947; inhibition, % at 9.51 µM; recombinant Fam108B, FP-Rh probe fluorescence polarization;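 active = inhibition above the screen mean inhibition plus 3 SD, computed separately per campaign, cut at about 18% in these data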;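 note: inhibitors lower polarization as less probe binds the enzyme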
RBBP9 inh: human RBBP9 hydrolase inhibition | O75884 | recombinant RBBP9, FP-Rh probe fluorescence polarization | inhibition, % at 7.94 µM | 220,000 tested, 0.2% active;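 active = inhibition above the campaign mean of all tested compounds plus 3 SD, cut at about 14% in these data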;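 note: plate controls were DMSO wells with RBBP9 for no effect and wells lacking RBBP9 protein for full effect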
Target sequence (O75884 whole entry, looked up): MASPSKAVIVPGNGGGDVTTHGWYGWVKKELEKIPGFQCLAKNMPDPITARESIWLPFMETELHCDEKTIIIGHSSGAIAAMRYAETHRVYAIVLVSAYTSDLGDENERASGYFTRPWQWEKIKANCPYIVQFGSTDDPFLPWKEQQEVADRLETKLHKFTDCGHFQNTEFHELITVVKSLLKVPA
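Assay system: recombinant human RBBP9; Reagent: Serine-hydrolase probe FP-Rh, 375 nM pre-mixing; Doses: 7.94 µM single dose, 0.794% DMSO; Incubation: 30 min then 45 min, 25 °C; Detection: fluorescence polarization (mP), excitation 525 nm, emission 598 nm; Evaluation: percent inhibition from mP, scaled between DMSO and no-protein wells.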
LYPLA2 counter: blocks human lysophospholipase 2, a PME1 counter-screen; AID 2177; 320,000 tested, 0.38% active; inhibition, % at 5.9 µM; O95372; recombinant LYPLA2, FP-Rh probe fluorescence polarization;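 active = inhibition above the screen-wide mean plus 3 SD, limit set per campaign, cut at about 26% in these data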;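 note: 0% = LYPLA2 with DMSO and 100% = wells lacking LYPLA2 enzyme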
PAD4 inh: inhibitors of human PAD4; recombinant PAD4, RCA probe fluorescence polarization; AID 485272; inhibition, % at 6.36 µM; Q9UM07; 330,000 tested, 0.41% active;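 active = percent inhibition above a cutoff equal to the mean of all tested compounds plus 3 SD, cut at about 15% in these data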;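 note: 0% = PAD4 with RCA probe and DMSO and 100% = probe without PAD4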
Fam108b confirm: Fam108b (mouse) hydrolase inhibition, confirmation assay. 930 tested, 44% active. shares compounds with Fam108B counter. recombinant Fam108b, FP-Rh probe fluorescence polarization. inhibition, % at 9.51 µM;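 active = inhibition above a limit from the primary screen, the mean over all compounds plus 3 SD, cut at about 19% in these data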;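 note: 0% = median of active Fam108b wells and 100% = catalytically dead S170A mutant; inhibitors free the probe so polarization falls as inhibition rises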
Fam108b inh: inhibits mouse Fam108b in gel-based ABPP. shares compounds with Fam108B counter. recombinant Fam108b, fluorophosphonate probe. inhibition, % at 20 µM. 260 tested, 44% active. AID 588649; in the data active = inhibition above about 40%
The depositor's hits bear a star; nt = not tested or not shown; + = active, no number. In the library only some 1.3% were active in any assay of this set; here they are far more common.

SMILES	LYPLA1 inh	PME-1 primary	Fam108B counter	RBBP9 inh	LYPLA2 counter	PAD4 inh	Fam108b confirm	others
c1ccc(-c2cc3ccccc3[nH]2)cc1	-2	5	3	nt	2	1	nt
O=[N+]([O-])c1ccc(N/N=C/c2cccc(O)c2O)c(S(=O)(=O)N2CCOCC2)c1	-11	31*	-6	-14	-5	-3	nt
COc1ccc(-c2nnc(-c3ccc(N)cc3)o2)cc1	-2	7	8	1	-1	-2	nt
Cc1[nH]c2ccccc2c1C=NNC(=O)c1cccc(S(=O)(=O)Nc2cccc(C(F)(F)F)c2)c1	nt	nt	nt	nt	nt	nt	nt	Fam108b inh=95*
CCCCCCCCCCCCCCCC[N+](C)(C)CCN(Cc1ccc(OC)cc1)c1ncccn1	-1	6	22*	nt	7	8	22*
C/C(=N\NC(=O)c1cccc(N/N=C(\C)c2ccco2)c1)c1ccco1	nt	nt	nt	2	nt	nt	nt
COc1ccc(CC(C(=O)Nc2ccc(OC)cc2)c2nn[nH]n2)cc1 (stereo not drawn)	2	-2	3	nt	0	-1	nt
COCCCNC(=O)C[C@H]1C[C@H](C(=O)N(C(C)C)C(C)C)[C@@]2(C)c3[nH]c4cc(CCC(=O)N(C)C)ccc4c3CCN2C1=O	nt	nt	nt	nt	nt	-2	nt
COc1ccc(/C=N/NC(=O)c2cccc([N+](=O)[O-])c2)cc1OS(=O)(=O)c1ccccc1	2	2	31*	-8	-3	3	26*
O=C(Nc1cccc(Cl)c1)Nc1ccc2c(c1)OCO2	-10	20	19*	0	11	1	-1
CNC(=S)Nc1cccc([N+](=O)[O-])c1	-2	-3	-5	-2	-2	-2	nt
CSC1=NSC2=NC(=O)/C(=C/c3coc4ccccc4c3=O)C(=N)N12	-8	13	41*	-7	-9	-25	52*	Fam108b inh=0
Oc1ccc(/C(Cc2ccc3ccccc3n2)=N\Nc2ccccc2)c(O)c1	-2	-2	7	2	3	0	nt
Cn1c(Cc2ccccc2)nnc1SCC(=O)c1ccc(Br)s1	2	-5	0	-1	7	-1	nt
O=C(Nc1cc2c3c(c1)CC(=O)N3CCC2)c1ccco1	2	1	8	nt	3	0	nt
Cc1ccc(NC(=O)Cn2cnc3c(cnn3C(C)(C)C)c2=O)cc1	0	-2	0	1	3	1	nt
Cc1c(C(=O)C(=O)N2CC=C(c3ccccc3)CC2)c2ccccc2n1C	-2	5	-3	1	-8	4	nt
Cc1[nH]n(-c2ccccc2)c(=O)c1-c1ccc(Cl)cc1	6	1	4	-6	11	3	nt
COCC(=O)N(Cc1cc2cc(OC)ccc2[nH]c1=O)c1ccc(C)cc1	-1	-1	23*	-4	-1	-6	6
Oc1c(Br)cc(Br)cc1/C=N/NC(=S)N[C@H]1CC2C=CC1C2 (stereo partly drawn)	-1	26	18*	3	15	-3	8
CC1CCCN(S(=O)(=O)c2ccc3c(c2)c(=O)nc2ccccn23)C1 (stereo not drawn)	1	3	6	nt	-2	2	nt
COc1ccc(OC)c(/C=C2\S/C(=N/NC(=O)c3ccc4ccccc4c3)NC2=O)c1	-2	23	32*	-3	1	1	15
O=C(Cc1cccc2ccccc12)Nc1nc(-c2cccc([N+](=O)[O-])c2)cs1	-19	14	20*	-2	-19	-1	9
COc1ccccc1CC(=O)NNS(=O)(=O)c1ccc([N+](=O)[O-])cc1	2	-4	21*	-6	-3	-6	-13
CN1CCC(OC(=O)c2ccccc2)CC1	0	9	26*	nt	5	-1	nt
SMILES	LYPLA1 inh	PME-1 primary	Fam108B counter	RBBP9 inh	LYPLA2 counter	PAD4 inh	Fam108b confirm	others
Cc1nn(-c2ccc(Br)cc2)c(=O)c2ccccc12	2	93*	88*	nt	8	-5	-12
Cc1ccc(S(=O)(=O)N2CCCCC2)cc1NC(=O)CSc1nccn1C	-1	-7	1	3	2	-4	nt
CCN1CCc2c(sc(NC(=O)Nc3ccc(Cl)c(Cl)c3)c2C(N)=O)C1	14	57*	32*	2	14	-6	4
COc1cc(/C=N/NC(=O)c2ccc(CN3C(=O)c4cccc5cccc3c45)cc2)cc(OC)c1O	-10	17	31*	8	-7	-2	22*
Cc1ccc(N)cc1O	3	-3	nt	nt	-2	-12	nt
O=C(NN1C(=O)/C(=C/C=C/c2ccco2)SC1=S)c1ccncc1	-9	-27	41*	6	-5	2	10
Cc1ccc(NC(=O)CN2C(=O)N/C(=C/c3cccn3-c3ccc(C(=O)O)cc3)C2=O)cc1	-5	-10	44*	-3	6	5	39*	Fam108b inh=0
COc1ccc2nc(NNC(=O)c3cc(=O)c4ccccc4o3)sc2c1	-4	7	1	-2	-2	-1	nt
Cn1nc([N+](=O)[O-])c(C(C#N)c2ccccn2)c(Cl)c1=O (stereo not drawn)	2	8	7	9	0	4	nt
O=C(O)C1=C[C@H](c2csc3ccccc23)C[C@H](OCc2ccc(CO)cc2)O1	4	-3	32*	-5	5	-2	-5
N#Cc1ccc2ccn(CC(=O)NCc3ccccc3)c2c1	1	1	33*	1	5	-5	4
O=c1oc2c(O)c(O)cc3c(=O)oc4c(O)c(O)cc1c4c23	-11	-20	55*	-6	-1	-4	42*	Fam108b inh=0
O=C(O)c1cc(NN=Nc2cccc(S(=O)(=O)O)c2)cc([N+](=O)[O-])c1	2	-2	3	nt	3	0	nt
Cc1ccc(-c2csc3nc(C(C)C)oc(=O)c23)c(C)c1	-1	-1	67*	-5	-2	-10	66*	Fam108b inh=50*
O=c1oc(-c2ccccc2Cl)nc2ccsc12	-5	2	34*	-9	-2	5	32*	Fam108b inh=85*
CN(C)S(=O)(=O)c1cccc(NC(=S)N/N=C/c2cc(Br)ccc2O)c1	-16	38*	29*	-4	-15	0	3
Brc1ccc(C2Nc3cccc4cccc(c34)N2)o1	-12	19	26*	-3	-10	5	8
COc1ccccc1NC(=O)Cn1nnc2sc3c(c2c1=O)CC(C)(C)OC3	2	4	0	-1	22	-3	nt
Oc1ccc(/C=N/N=C/c2ccc(O)c(O)c2)cc1O	-10	-26	-9	nt	-10	3	nt
C(=C\c1ccc2ccccc2n1)/c1ccccc1	2	3	-4	5	-1	1	nt
